Test results as given in ChEMBL document CHEMBL1124690, “Synthesis and antitumor activity of fused tetracyclic quinoline derivatives. 1” (J Med Chem, 1989).
In brackets after ≈: the same amount, converted by molar mass. Activity calls are given as the source filed them. The calls are words filed in the database; no cut-off is given here.

How the values were obtained:
[1] = Percent fluorescence of the ethidium bromide-DNA complex
Procedure, shortened: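 Ethidium displacement: ethidium bromide 3 µM and calf thymus DNA 20 µM in Hepes 2 mM, EDTA 10 µM, NaCl 9.4 mM, pH 7.0; drug 10 µM. Excitation 564 nm filter, emission 595 nm. Fluorescence with drug as % of drug-free control; mean ± SE of three experiments.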

[2] = Inhibition of KB cell growth in vitro; type: functional, cell-based; conditions: Homo sapiens
Procedure, shortened: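 KB clonal cells in Eagle's MEM with 10% calf serum, 37 °C, 5% CO2; seeded 2100 cells/cm², medium changed at 24 h, then graded drug 0.3–100 µg/mL for 48 h, duplicate dishes per concentration. Cells trypsinized and counted by Coulter counter; IC50 from log concentration vs growth rate (% of control).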

[3] = tested on: P388; experiment: Median survival time per control mice with leukemia P388 at 10 mg/kg dose injected intraperitoneally; type: functional, Mus musculus; conditions: route intraperitoneal
Procedure, shortened: (§1)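 CD2F1 mice (six per group) implanted ip with 10⁶ P388 leukemia cells. Drug dissolved in 0.9% NaCl with a drop of Tween 80, given ip once daily on days 1 and 5. % T/C = median survival time treated/control × 100.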

[4] = tested on: P388; experiment: Median survival time per control mice with leukemia P388 at 20 mg/kg dose injected intraperitoneally; type: functional, Mus musculus; conditions: route intraperitoneal; procedure, shortened: as §1
[5] = tested on: P388; experiment: Median survival time per control mice with leukemia P388 at 40 mg/kg dose injected intraperitoneally; type: functional, Mus musculus; conditions: route intraperitoneal; procedure, shortened: as §1
[6] = tested on: B16; experiment: Median survival time per control animal with B16 cells at 12.5 mg/kg dose injected intraperitoneally on day 1,5,8; type: functional, Mus musculus; conditions: route intraperitoneal
Procedure, shortened: (§2)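 Female-unspecified B6D2F1 mice inoculated ip with 0.5 mL of 10% homogenate (Hank's saline) of subcutaneous B16 melanoma. Drug given ip on days 1, 5 and 8. % T/C = median survival time of treated over control group.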

[7] = tested on: B16; experiment: Median survival time per control animal with B16 cells at 25 mg/kg dose injected intraperitoneally on day 1,5,8; type: functional, Mus musculus; conditions: route intraperitoneal; procedure, shortened: as §2
[8] = tested on: B16; experiment: Median survival time per control animal with B16 cells at 6.3 mg/kg dose injected intraperitoneally on day 1,5,8; type: functional, Mus musculus; conditions: route intraperitoneal; procedure, shortened: as §2
[9] = Median survival time per control animal with colon 38 carcinoma cells at 25 mg/kg dose injected intraperitoneally on day 1,8,15,22; type: functional, Mus musculus; conditions: route intraperitoneal
Procedure, shortened: (§3)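 Colon 38 inoculated sc as a 1 × 1 × 1 mm³ fragment into B6D2F1 mice; drug dosed ip on days 1, 8, 15 and 22. Result expressed as % T/C of median survival time, treated versus control.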

[10] = Median survival time per control animal with colon 38 carcinoma cells at 35 mg/kg dose injected intraperitoneally on day 1,8,15,22; type: functional, Mus musculus; conditions: route intraperitoneal; procedure, shortened: as §3
[11] = Median survival time per control animal with colon 38 carcinoma cells at 6.3 mg/kg dose injected intraperitoneally on day 1,8,15,22; type: functional, Mus musculus; conditions: route intraperitoneal; procedure, shortened: as §3
[12] = tested on: M5076; experiment: Median survival time per control animal with M5076 cells at 12.5 mg/kg dose injected intraperitoneally on day 1,5,9; type: functional, Mus musculus; conditions: route intraperitoneal
Procedure, shortened: (§4)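 B6D2F1 mice inoculated ip with 10⁶ M5076 fibrosarcoma cells; drug given ip on days 1, 5 and 9. Activity read as % T/C, ratio of median survival time of treated to control group.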

[13] = tested on: M5076; experiment: Median survival time per control animal with M5076 cells at 25 mg/kg dose injected intraperitoneally on day 1,5,9; type: functional, Mus musculus; conditions: route intraperitoneal; procedure, shortened: as §4
[14] = tested on: M5076; experiment: Median survival time per control animal with M5076 cells at 3.1 mg/kg dose injected intraperitoneally on day 1,5,9; type: functional, Mus musculus; conditions: route intraperitoneal; procedure, shortened: as §4
[15] = tested on: M5076; experiment: Median survival time per control animal with M5076 cells at 50 mg/kg dose injected intraperitoneally on day 1,5,9; type: functional, Mus musculus; conditions: route intraperitoneal; procedure, shortened: as §4
[16] = tested on: M5076; experiment: Median survival time per control animal with M5076 cells at 6.3 mg/kg dose injected intraperitoneally on day 1,5,9; type: functional, Mus musculus; conditions: route intraperitoneal; procedure, shortened: as §4
[17] = tested on: P388; experiment: Median survival time per control mice with leukemia P388 at 100 mg/kg dose injected intraperitoneally; type: functional, Mus musculus; conditions: route intraperitoneal; procedure, shortened: as §1
[18] = tested on: P388; experiment: Median survival time per control mice with leukemia P388 at 12.5 mg/kg dose injected intraperitoneally; type: functional, Mus musculus; conditions: route intraperitoneal; procedure, shortened: as §1
[19] = tested on: P388; experiment: Median survival time per control mice with leukemia P388 at 200 mg/kg dose injected intraperitoneally; type: functional, Mus musculus; conditions: route intraperitoneal; procedure, shortened: as §1
[20] = tested on: P388; experiment: Median survival time per control mice with leukemia P388 at 25 mg/kg dose injected intraperitoneally; type: functional, Mus musculus; conditions: route intraperitoneal; procedure, shortened: as §1
[21] = tested on: P388; experiment: Median survival time per control mice with leukemia P388 at 400 mg/kg dose injected intraperitoneally; type: functional, Mus musculus; conditions: route intraperitoneal; procedure, shortened: as §1
[22] = tested on: P388; experiment: Median survival time per control mice with leukemia P388 at 50 mg/kg dose injected intraperitoneally; type: functional, Mus musculus; conditions: route intraperitoneal; procedure, shortened: as §1
[23] = Median survival time per control animal with colon 38 carcinoma cells at 12.5 mg/kg dose injected intraperitoneally on day 1,8,15,22; type: functional, Mus musculus; conditions: route intraperitoneal; procedure, shortened: as §3
[24] = tested on: DNA topoisomerase II (Bos taurus); experiment: Activity of the topoisomerase II dependent DNA cleavage; Active
[25] = tested on: P388; experiment: Median survival time per control mice with leukemia P388 at 400 mg/kg dose injected a dose of 400 mg/kg; type: functional, organism-based; conditions: Mus musculus
Procedure, shortened: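 CD2F1 mice (six per group) given 10⁶ P388 cells ip; drug in 0.9% NaCl with a drop of Tween 80, ip on days 1 and 5. Activity as % T/C of median survival time, treated vs control.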

[26] = tested on: DNA topoisomerase II (Bos taurus); experiment: Activity of the topoisomerase II dependent DNA cleavage; Inactive
[27] = tested on: DNA topoisomerase 1 (Bos taurus); experiment: Unwinding of DNA observed in a reaction mixture containing PBR322 DNA dimer, calf thymus DNA topoisomerase I, and the drug; + = unwinding was observed at 100 ug/mL
[28] = tested on: DNA topoisomerase 1 (Bos taurus); experiment: Unwinding of DNA observed in a reaction mixture containing PBR322 DNA dimer, calf thymus DNA topoisomerase I, and the drug; ++ = unwinding was observed at 25 ug/mL
[29] = tested on: DNA topoisomerase II (Bos taurus); experiment: Activity of the topoisomerase II dependent DNA cleavage; (-) = Inactive

Structure (SMILES)	Fluoroscence [1] [%]	IC50 [2] [µg/mL]	T/C [18] [%]	T/C [20] [%]	T/C [22] [%]	T/C [25]	other results
COc1cc(NS(C)(=O)=O)ccc1Nc1c2ccccc2nc2ccccc12 [AMSACRINE]	63.7	< 0.3					T/C [3]: 174%; T/C [4]: 198%; T/C [5]: 223%
COc1cc(NS(C)(=O)=O)ccc1Nc1c2c(nc3ccccc13)-c1ccccc1C2	67.6	< 0.3	166	217	240		T/C [6]: 223%; T/C [7]: 211%; T/C [8]: 184%; T/C [9]: 138%; T/C [10]: 150%; T/C [11]: 111%; T/C [12]: 184%; T/C [13]: 111%; T/C [14]: 193%; T/C [15]: 92%; T/C [16]: 158%; T/C [17]: 80%; T/C [19]: 60%; T/C [21]: 0%; T/C [23]: 133%; Activity [24]: Active
COc1cc(NS(C)(=O)=O)ccc1Nc1c2c(nc3ccccc13)-c1ccccc1C2C (centres undefined)	95.3	15 (≈ 33.7 µM)				inactive	Activity [26]: inactive
COc1cc(NS(C)(=O)=O)ccc1Nc1c2ccccc2nc2c1oc1ccccc12	81.4	< 0.3	117	125	159		T/C [17]: 138%; T/C [19]: 168%; T/C [21]: 248%; Activity [24]: Active; Unwinding [27]: unwinding was observed at 100 ug/mL
COc1cc(NS(C)(=O)=O)ccc1Nc1c2ccccc2nc2c1sc1ccccc12	79.3	< 0.3	138	170	170		T/C [17]: 166%; T/C [19]: 238%; T/C [21]: 252%; Activity [24]: Active; Unwinding [28]: unwinding was observed at 25 ug/mL
COc1cc(NS(C)(=O)=O)ccc1Nc1c2c(nc3ccccc13)CCCC2	93.3	41 (≈ 103 µM)				inactive	Activity [26]: inactive
COc1cc(NS(C)(=O)=O)ccc1Nc1c2c(nc3ccccc13)CCN(C)C2	104	> 100				inactive	
COc1cc(NS(C)(=O)=O)ccc1Nc1c2c(nc3ccccc13)CCSC2	106	46 (≈ 111 µM)				inactive	
COc1cc(NS(C)(=O)=O)ccc1Nc1c2ccccc2nc2c3ccccc3n(C)c12	93.6	3.6 (≈ 8.06 µM)				inactive	
CN(C)CCCNc1c2c(nc3ccccc13)CCCC2	82	1.3 (≈ 4.59 µM)				inactive	
CN(C)CCCNc1c2c(nc3ccccc13)-c1ccccc1C2	5.45	< 0.3	110	88	101		Activity [29]: inactive
CN(C)CCCNc1c2c(nc3ccccc13)CCN(C)C2		14 (≈ 46.9 µM)				inactive	
